Structures are written as SMILES.

This is an account of results in BindingDB's records for doi:10.1016/j.bmcl.2005.07.045 (Shanghai Second Medical University, 2005).

The experiment concerns the target Muscarinic acetylcholine receptor M1/M2/M3/M4/M5. Briefly: Agonistic activity against Muscarinic acetylcholine receptor of guinea pig ileal longitudinal muscle. Put shortly: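 Ileal longitudinal muscle strips (1.5 cm) in 10 ml organ baths under 500 mg tension, equilibrated 30 min with bath fluid changed every 10 min. Isotonic contractions recorded during cumulative addition, about 3-fold concentration steps once each response is steady. Response expressed as percent of carbachol maximum. pEC50 determined graphically from dose–response curves, mean of three tests, t test.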

`CC(=O)OC1CC2CC(OC(=O)c3ccc(C)cc3)CC1N2C` (centres undefined): a half-maximal response (EC50) required 4360 nM. That is a single-digit micromolar value. The result for `CC(=O)OC1CC2CC(=O)CC1N2C` (centres undefined) reads 14700 nM; that for `CCCCCCCCCC(=O)OC1CC2CC(OC(C)=O)C(C1)N2C` (centres undefined), 263 nM; that for `CCCCCCC(=O)OC1CC2CC(OC(C)=O)C(C1)N2C` (centres undefined), 26.9 nM. Consider `CC(=O)OC1CC2CC(OC(=O)/C=C\c3ccccc3)CC1N2` (centres undefined), for which the response was half-maximal at 1990 nM (EC50). On to `COc1ccc(C(=O)OC2CC3CC(OC(C)=O)C(C2)N3C)cc1` (centres undefined), for which the EC50 (commonly the concentration needed to bring the measured effect to its halfway point) turned out to be 30100 nM.

Compound `COc1ccc(S(=O)(=O)OC2CC3CC(OC(C)=O)C(C2)N3C)cc1` (centres undefined) registered an EC50 of 93.3 nM. On to `CC(=O)OC1CC2CC(OC(C)=O)C(C1)N2C` (centres undefined), for which the EC50 is 4460 nM. This EC50 is about 48-fold higher than that of the compound before. The compound `CCCCCCCC(=O)OC1CC2CC(OC(C)=O)C(C1)N2C` (centres undefined) registered an EC50 of 1.74 nM. The result for `CC(=O)OC1CC2NC1CCC2O` (centres undefined) reads 79.4 nM; that for `CC(=O)OC1CC2CC(OS(=O)(=O)c3cccc(C)c3)CC1N2C` (centres undefined), 89.1 nM; that for `CCC(=O)OC1CC2CC(OC(=O)CC)C(C1)N2C` (centres undefined), 42600 nM. `CCCC(=O)OC1CC2CC(OC(C)=O)C(C1)N2C` (centres undefined) displayed an EC50 of 5010 nM. `CC(=O)OC1CC2CC(OS(=O)(=O)c3ccccc3)CC1N2C` (centres undefined) had an EC50 of 50.1 nM. This EC50 is about 100-fold lower than that of the compound before.

For `CCCCCC(=O)OC1CC2CC(OC(=O)CCCCC)C(C1)N2C` (centres undefined), the EC50 is 4.79 nM.

Compound `CN1C2CC(=O)CC1C(O)C2` (centres undefined) displayed an EC50 of 407000 nM. This EC50 is about 85000-fold higher than that of the compound before. The result for `CC(=O)OC1CC2CC(OC(=O)/C=C\c3ccccc3)CC1N2C` (centres undefined) reads 117000 nM. In the case of `CC(=O)OC1CC2CC(OS(=O)(=O)c3ccc(C)cc3)CC1N2C` (centres undefined), the EC50 was found to be 104 nM.

Consider `CC(=O)OC1CC2CC(OS(=O)(=O)c3ccc([N+](=O)[O-])cc3)CC1N2C` (centres undefined), for which the response was half-maximal at 44.7 nM (EC50).

`CCCCCC(=O)OC1CC2CC(OC(C)=O)C(C1)N2C` (centres undefined) registered an EC50 of 6.46 nM. This EC50 lies about 6.9-fold lower than the previous one.

For `CC(=O)OC1CC2CCC(C1)N2C` (centres undefined), the EC50 came out at 79400 nM. Regarding `CC(=O)OC1CC2CC(Cl)CC1N2C` (centres undefined), a half-maximal response (EC50) required 11400 nM. The result for `CC(=O)OC1CC2CCCC1N2` (centres undefined) [Acetic acid 8-aza-bicyclo[3.2.1]oct-6-yl ester] reads 6.17 nM; that for `CC(=O)OC1CC2CCCC1N2C` (centres undefined) [Acetic acid 8-methyl-8-aza-bicyclo[3.2.1]oct-6-yl ester], 24500 nM.
